Data reported in ChEMBL document CHEMBL1781999, “Lead optimization of aryl and aralkyl amine-based triazolopyrimidine inhibitors of Plasmodium falciparum dihydroorotate dehydrogenase with antimalarial activity in mice” (J Med Chem, 2011).
Values after ≈ are worked out from the molar mass of the structure shown.

Key:
[1] = Inhibition of His6-tagged recombinant Plasmodium berghei dihydroorotate dehydrogenase expressed in Escherichia coli using L-dihydroorotate as substrate after 10 to 15 mins by DCIP dye-based assay; settings: in the assay text read “5 to 10 mins” for “10 to 15 mins”
In short: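 Truncated soluble enzyme lacking the N-terminal membrane domain. Final concentrations: 0.2 mM L-dihydroorotate, 0.02 mM CoQD, 0.12 mM DCIP. Reaction started with 10 nM enzyme and read at 600 nm for 5–10 min at 20 °C. Inhibitor 0.01–100 μM in 3-fold steps, in triplicate. IC50 from a three-parameter fit of vi/vo from initial rates.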

[2] = Plasma protein binding in human by albumin chromatographic method; format: ADME, cell-free; settings: read-out: PPB (converted)
[3] = Aqueous solubility of the compound in phosphate buffer at pH 6.5; format: physicochemical
In short: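 Non-equilibrium solubility. Concentrated DMSO stocks were diluted into pH 6.5 phosphate buffer (final DMSO 1% v/v) and precipitation was monitored by nephelometry. Solubility is given as the concentration range just before a turbidity signal rose above background.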

[4] = tested on: Liver microsomes; assay: Intrinsic clearance in human liver microsome assessed per mg of protein at 1 uM after 60 mins by LC-MS analysis; format: ADME; settings: microsomes, 1 h, 1 µM
In short: (§1)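 Microsomal stability. Compound at 1 μM with liver microsomes (0.4 mg/mL protein) in 0.1 M phosphate pH 7.4 at 37 °C. Started with an NADPH-regenerating system plus MgCl2; controls lacked NADPH. Quenched with cold acetonitrile at time points up to 60 min. Parent loss measured by LC-MS and fitted to exponential decay to give CLint.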

[5] = molecular target: Dihydroorotate dehydrogenase (quinone), mitochondrial (Homo sapiens, UniProt Q02127); assay: Inhibition of His6-tagged recombinant human dihydroorotate dehydrogenase expressed in Escherichia coli using L-dihydroorotate as substrate after 5 to 10 mins by DCIP dye-based assay
[6] = tested on: Plasmodium falciparum; assay: Antimalarial activity against Plasmodium falciparum 3D7 infected in human A positive erythrocytes by [3H]hypoxanthine uptake assay in presence of serum in medium; format: functional, organism-based
In short: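 Growth read by [3H]-hypoxanthine uptake. Each concentration run in quadruplicate and fitted to a four-parameter variable-slope log[I]-response model for 50% growth inhibition.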

[7] = molecular target: T1, Dihydroorotate dehydrogenase (Plasmodium falciparum, UniProt Q54A96); assay: Inhibition of His6-tagged recombinant Plasmodium falciparum dihydroorotate dehydrogenase expressed in Escherichia coli using L-dihydroorotate as substrate after 5 to 10 mins by DCIP dye-based assay
T1 sequence (Q54A96 whole entry): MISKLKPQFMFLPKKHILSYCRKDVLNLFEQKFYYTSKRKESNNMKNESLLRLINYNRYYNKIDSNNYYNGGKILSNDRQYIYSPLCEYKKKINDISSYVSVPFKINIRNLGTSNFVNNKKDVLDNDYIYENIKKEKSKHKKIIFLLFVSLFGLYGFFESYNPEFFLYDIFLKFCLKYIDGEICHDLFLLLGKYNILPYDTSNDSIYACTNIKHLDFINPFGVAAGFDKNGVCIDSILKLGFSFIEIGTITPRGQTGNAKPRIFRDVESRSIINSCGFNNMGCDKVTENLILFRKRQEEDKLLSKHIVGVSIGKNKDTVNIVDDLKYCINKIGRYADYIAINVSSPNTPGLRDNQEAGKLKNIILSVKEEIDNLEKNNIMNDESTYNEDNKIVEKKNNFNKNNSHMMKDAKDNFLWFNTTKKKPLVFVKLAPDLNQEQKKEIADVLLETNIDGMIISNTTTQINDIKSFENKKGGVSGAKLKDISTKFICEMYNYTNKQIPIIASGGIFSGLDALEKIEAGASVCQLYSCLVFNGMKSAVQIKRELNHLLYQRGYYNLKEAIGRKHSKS

[8] = tested on: Liver; assay: Intrinsic clearance in mouse liver microsome assessed per mg of protein at 1 uM after 60 mins by LC-MS analysis; format: ADME; settings: microsomes, 1 h; in short: as §1
[9] = Partition coefficient, log D of the compound at pH 7.4 by UV-HPLC analysis; settings: octanol/water
[10] = Inhibition of His6-tagged recombinant Plasmodium berghei dihydroorotate dehydrogenase expressed in Escherichia coli using L-dihydroorotate as substrate after 5 to 10 mins by DCIP dye-based assay
[11] = phosphate buffer, read-out: solubility

Sequence of Dihydroorotate dehydrogenase (quinone), mitochondrial (Q02127 whole entry): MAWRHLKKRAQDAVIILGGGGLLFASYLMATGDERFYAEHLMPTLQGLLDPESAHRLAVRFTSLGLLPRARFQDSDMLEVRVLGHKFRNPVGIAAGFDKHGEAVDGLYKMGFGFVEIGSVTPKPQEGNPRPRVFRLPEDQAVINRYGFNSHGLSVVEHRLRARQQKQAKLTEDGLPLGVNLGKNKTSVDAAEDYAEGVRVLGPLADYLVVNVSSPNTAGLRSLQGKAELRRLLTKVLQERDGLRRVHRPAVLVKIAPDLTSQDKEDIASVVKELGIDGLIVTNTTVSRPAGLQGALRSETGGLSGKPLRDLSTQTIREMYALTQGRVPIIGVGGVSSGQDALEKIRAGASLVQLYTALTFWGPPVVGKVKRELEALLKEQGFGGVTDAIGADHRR

| SMILES | IC50 [1] [µM] | IC50 [5] [µM] | EC50 [6] [µM] | IC50 [7] [µM] | further results |
| --- | --- | --- | --- | --- | --- |
| Cc1cc(Nc2ccc(SC(F)(F)F)cc2)n2ncnc2n1 | 1.2 | > 50 | 0.27 | 0.61 | fraction unbound [2]: 0.039; solubility [3, 11]: 5 µM (≈ 1.63 µg/mL); CL [4]: < 5 µL/min/mg; CL [8]: 119 µL/min/mg |
| Cc1cc(NC2CCCCCCCCCCC2)n2ncnc2n1 | – | – | – | 58 | – |
| Cc1cc(NC2CCC2)n2ncnc2n1 | – | – | – | > 100 | – |
| Cc1cc(NC2CCCC2)n2ncnc2n1 | – | – | – | > 100 | – |
| Cc1ccc(Nc2c3c(nc4ncnn24)CCC3)cc1F | 1.3 | > 100 | 8.3 | – | – |
| Cc1cc(Nc2ccc(C(F)(F)F)c(C(F)(F)F)c2)n2ncnc2n1 | 0.55 | – | 2.3 | 0.54 | – |
| FC(F)(F)c1ccc(Nc2cc(Cl)nc3ncnn23)cc1 | 0.13 | > 100 | 3.4 | 0.17 | – |
| C#Cc1ccc(Nc2cc(C)nc3ncnn23)cc1 | 4.1 | > 100 | 5.1 | 1.1 | fraction unbound [2]: 0.182; solubility [3, 11]: 100 µM (≈ 24.9 µg/mL); CL [4]: 8 µL/min/mg; logD [9]: 2.2; CL [8]: 27 µL/min/mg |
| CCCCCCCNc1cc(C)nc2ncnn12 | 55 | – | 13 | 8.6 | – |
| CCCCCCc1ccc(Nc2cc(C)nc3ncnn23)cc1 | 20 | – | > 5 | 4.2 | – |
| CCCCCc1ccc(Nc2cc(C)nc3ncnn23)cc1 | 22 | > 100 | > 5 | 0.82 | – |
| Cc1cc(Nc2ccc3c(c2)OCO3)n2ncnc2n1 | 55 | > 100 | 21 | 1.6 | solubility [3, 11]: 186 µM (≈ 50.1 µg/mL); CL [4]: 11 µL/min/mg; logD [9]: 1.6 |
| Cc1cc(Nc2ccc3c(c2)CCC3)n2ncnc2n1 | 1 | > 100 | 0.8 | 0.22 | fraction unbound [2]: 0.075; solubility [3, 11]: 47 µM (≈ 12.5 µg/mL); CL [4]: 77 µL/min/mg; logD [9]: 2.9; CL [8]: 341 µL/min/mg |
| FC(F)(F)c1ccc(Nc2cc(C(F)(F)F)nc3ncnn23)cc1 | 2.3 | > 100 | > 10 | 1.7 | – |
| Cc1cc(Nc2ccc(Cl)c(F)c2)n2ncnc2n1 | 1.3 | > 50 | 3.5 | 0.55 | – |
| Cc1cc(Nc2ccc(N(C)C)cc2)n2ncnc2n1 | 12 | > 100 | 2.7 | 0.82 | solubility [3, 11]: 93 µM (≈ 25 µg/mL); CL [4]: 9 µL/min/mg; logD [9]: 2.2; CL [8]: 226 µL/min/mg |
| CCCCc1ccc(Nc2cc(C)nc3ncnn23)cc1 | 5.25 | > 100 | 4.8 | 0.28 | fraction unbound [2]: 0.033; solubility [3, 11]: 11 µM (≈ 3.09 µg/mL); CL [4]: 36 µL/min/mg; logD [9]: 3.6 |
| Cc1cc(Nc2ccc(OC(C)(C)C)cc2)n2ncnc2n1 | – | – | > 10 | 44 | – |
| Cc1cc(Nc2ccc(N3CCCC3)cc2)n2ncnc2n1 | > 50 | – | > 20 | 3.5 | – |
| Cc1cc(NC2CCc3cc(F)ccc3C2)n2ncnc2n1 (stereo not given) | 1.9 | – | 2.5 | 0.63 | – |
| Cc1cc(NCc2ccc(F)cc2)n2ncnc2n1 | – | – | > 10 | > 100 | – |
| CCc1cc(Nc2ccc(C(F)(F)F)cc2)n2ncnc2n1 | 2 | > 100 | 2.3 | 0.78 | – |
| CCCCCCCCc1ccc(Nc2cc(C)nc3ncnn23)cc1 | – | – | > 5 | > 50 | IC50 [10]: > 100 µM |
| Cc1cc(NCc2ccc(C(F)(F)F)cc2)n2ncnc2n1 | – | – | – | > 100 | IC50 [10]: > 100 µM |
| Cc1cc(NCCc2ccccc2)n2ncnc2n1 | 27 | – | > 20 | 15 | – |
| Cc1cc(NC2CCc3cc(Cl)ccc3C2)n2ncnc2n1 (stereo not given) | – | – | 10 | 0.67 | IC50 [10]: 10 µM |

| SMILES | IC50 [1] [µM] | IC50 [5] [µM] | EC50 [6] [µM] | IC50 [7] [µM] | further results |
| --- | --- | --- | --- | --- | --- |
| Cc1cc(Nc2ccc3ccccc3c2)n2ncnc2n1 | – | – | – | – | fraction unbound [2]: 0.062; solubility [3, 11]: 45 µM (≈ 12.4 µg/mL); logD [9]: 3.2 |
| Cc1cc(Nc2ccc(OCc3ccccc3)cc2)n2ncnc2n1 | – | – | > 10 | 5.4 | IC50 [10]: > 100 µM |
| Cc1cc(Nc2ccc(C(C)(C)C#N)cc2)n2ncnc2n1 | – | – | 3.7 | – | – |
| CCCc1ccc(Nc2cc(C)nc3ncnn23)cc1 | 9 | > 100 | 6.8 | 0.99 | fraction unbound [2]: 0.065; solubility [3, 11]: 187 µM (≈ 50 µg/mL); CL [4]: 36 µL/min/mg; logD [9]: 3.1 |
| Cc1cc(NCCCc2ccccc2)n2ncnc2n1 | – | – | 25 | 26 | IC50 [10]: > 100 µM |
| Cc1cc(NC2CCCCCCC2)n2ncnc2n1 | – | – | – | > 100 | – |
| Cc1cc(Nc2ccc3[nH]c(C(F)(F)F)nc3c2)n2ncnc2n1 | > 50 | – | 25 | 21 | – |
| CCc1ccc(Nc2cc(C)nc3ncnn23)cc1 | 3.9 | > 100 | 3.3 | 0.61 | fraction unbound [2]: 0.12; solubility [3, 11]: 25 µM (≈ 6.33 µg/mL); CL [4]: 61 µL/min/mg; logD [9]: 2.6 |
| Cc1cc(NC2CC2)n2ncnc2n1 | – | – | – | > 100 | – |
| Cc1cc(NOc2ccccc2)n2ncnc2n1 | – | – | – | > 100 | IC50 [10]: > 100 µM |
| CCc1c(C)nc2ncnn2c1Nc1ccc(OC(F)(F)F)cc1 | 5.7 | > 100 | > 10 | – | – |
| Cc1cc(Nc2ccc(CC(F)(F)F)cc2)n2ncnc2n1 | 8.8 | – | – | 2.5 | – |
| Cc1cc(Nc2ccc(N3CCOCC3)cc2)n2ncnc2n1 | – | – | > 10 | > 100 | IC50 [10]: > 100 µM |
| C=Cc1ccc(Nc2cc(C)nc3ncnn23)cc1 | 4.5 | > 100 | 0.34 | – | fraction unbound [2]: 0.156; solubility [3, 11]: 25 µM (≈ 6.28 µg/mL); CL [4]: 32 µL/min/mg; logD [9]: 2.4; CL [8]: 168 µL/min/mg |
| CCc1nc(N)nc(N)c1-c1ccc(Cl)cc1 [PYRIMETHAMINE] | – | – | 0.023 | – | fraction unbound [2]: 0.13 |
| Cc1cc(NC2CCCCCC2)n2ncnc2n1 | – | – | – | > 100 | – |
| CCCCCCCc1ccc(Nc2cc(C)nc3ncnn23)cc1 | > 50 | – | > 5 | 24 | – |
| Cc1cc(NC2Cc3ccc(Br)cc3C2)n2ncnc2n1 (stereo not given) | 3.3 | > 50 | 6.6 | 1.2 | – |
| Cc1cc(Nc2ccc(C(C)(C)C)cc2)n2ncnc2n1 | 0.4 | > 100 | 0.32 | 0.078 | fraction unbound [2]: 0.068; solubility [3, 11]: 11 µM (≈ 3.09 µg/mL); CL [4]: 43 µL/min/mg; logD [9]: 3.4 |
| COc1cc2c(cc1OC)CC(Nc1cc(C)nc3ncnn13)C2 | 41 | – | 7.7 | 4.6 | – |
| Cc1cc(Nc2ccc(C3CC3)cc2)n2ncnc2n1 | 2.9 | > 100 | 1.4 | 0.42 | fraction unbound [2]: 0.132; solubility ([3]; buffer): > 377 µM; CL [4]: 53 µL/min/mg; logD [9]: 2.7; CL [8]: 287 µL/min/mg |
| Cc1cc(NC2CCCCC2)n2ncnc2n1 | – | – | – | > 100 | – |
| Cc1cc(NC2Cc3ccc(F)cc3C2)n2ncnc2n1 (stereo not given) | 1.4 | > 50 | 1.3 | 0.61 | – |
| Cc1cc(NCc2ccccc2)n2ncnc2n1 | – | – | > 10 | > 100 | – |
| CCc1c(C)nc2ncnn2c1Nc1ccc(C(C)C)cc1 | 4.5 | > 100 | > 10 | 1.7 | – |
